{"data": "Measured values pooled from the literature", "target": "Carbonic anhydrase 1 (CA1, Homo sapiens, UniProt P00915)", "effect on": "enzyme activity", "mode": "inhibitor", "note": "Protocols differ between the studies behind these lines."}
{"Structure (SMILES)": "NC(=S)N/N=C1/c2ccccc2[C@@H]2[C@H]1[C@@H](c1ccccc1)[C@H](C(=O)c1ccccc1)[C@H]2c1ccccc1 (racemic)", "technique": "absorbance", "quantity": "IC50", "value": "1550 nM"}
{"Structure (SMILES)": "CC(C)c1cc2c(c(O)c1O)[C@@]13CCCC(C)(C)[C@@H]1C[C@@H]2OC3=O", "quantity": "IC50", "value": "2.4 nM"}
{"Structure (SMILES)": "NC(=S)N/N=C1/c2ccccc2[C@@H]2[C@H]1[C@@H](c1ccsc1)[C@H](C(=O)c1ccsc1)[C@H]2c1ccsc1 (racemic)", "technique": "absorbance", "quantity": "IC50", "value": "452 nM"}
{"Structure (SMILES)": "O=C(Nc1ccc(Cl)cc1)Nc1ccc2c(c1)C=CCP(=O)(O)O2", "technique": "stopped-flow", "quantity": "Ki", "value": "> 10 µM"}
{"Structure (SMILES)": "Cc1ccc([C@H]2[C@H](C(=O)c3cccs3)[C@@H](c3cccs3)[C@@H]3c4ccccc4/C(=N/NC(N)=S)[C@@H]32)cc1 (racemic)", "technique": "absorbance", "quantity": "IC50", "value": "1670 nM"}
{"Structure (SMILES)": "CC(C)c1cc2c(c(O)c1O)[C@@]13CCCC(C)(C)[C@@H]1[C@@H](O)[C@@H]2OC3=O", "quantity": "Ki", "value": "0.00128 µM"}
{"Structure (SMILES)": "CCOP1(=O)CC=Cc2cc(N)ccc2O1 (stereo not drawn)", "technique": "stopped-flow", "quantity": "Ki", "value": "> 10 µM"}
{"Structure (SMILES)": "CC(C)c1cc2c(c(O)c1O)[C@@]1(C(=O)O)CCCC(C)(C)[C@@H]1CC2", "quantity": "Ki", "value": "0.00598 µM"}
{"Structure (SMILES)": "NC(=S)N/N=C1/c2ccccc2[C@@H]2[C@H]1[C@@H](c1ccc(F)cc1)[C@H](C(=O)c1ccc(F)cc1)[C@H]2c1ccc(F)cc1 (racemic)", "technique": "absorbance", "quantity": "IC50", "value": "293 nM"}
{"Structure (SMILES)": "N#C[Se]CCCCOc1ccc2c(-c3ccccc3)cc(=O)oc2c1", "technique": "stopped-flow", "quantity": "Ki", "value": "> 100 µM"}
{"Structure (SMILES)": "O=C(Nc1cccc(C(F)(F)F)c1)Nc1ccc2c(c1)C=CCP(=O)(O)O2", "technique": "stopped-flow", "quantity": "Ki", "value": "> 10 µM"}
{"Structure (SMILES)": "Cc1c(Cl)c(=O)oc2cc(OCCCC[Se]C#N)ccc12", "technique": "stopped-flow", "quantity": "Ki", "value": "> 100 µM"}
{"Structure (SMILES)": "CC(C)c1cc2c(c(O)c1O)[C@@]13CCCC(C)(C)[C@@H]1[C@H](OC3=O)[C@H]2O", "quantity": "IC50", "value": "0.21 nM"}
{"Structure (SMILES)": "NC(=S)N/N=C1/c2ccccc2[C@@H]2[C@H]1[C@@H](c1cccs1)[C@H](C(=O)c1cccs1)[C@H]2c1cccs1 (racemic)", "technique": "absorbance", "quantity": "IC50", "value": "774 nM"}
{"Structure (SMILES)": "O=C(Nc1ccc2c(c1)C=CCP(=O)(O)O2)c1ccc([N+](=O)[O-])cc1", "technique": "stopped-flow", "quantity": "Ki", "value": "> 10 µM"}
